In ChEMBL document CHEMBL1144398, “Structure-based design, parallel synthesis, structure-activity relationship, and molecular modeling studies of thiocarbamates, new potent non-nucleoside HIV-1 reverse transcriptase inhibitor isosteres of phenethylthiazolylthiourea derivatives” (J Med Chem, 2005):
pEC50, pIC50: −log10 of the molar value.

What was measured:
MT4 [1] = test: Effective concentration require to protect MT-4 cells from human immunodeficiency virus type 1 induced cytopathogenicity was determined by MTT method; format: functional, cell-based
Summary of the method: (§1)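 MT-4 cells infected with HIV-1, with test compounds added. Protection from virus-induced cytopathogenicity was read by MTT. EC50 is the concentration giving 50% protection. Values are means of three separate experiments, with variation among triplicates under 10%. Trovirdine served as the reference.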

[2] = target: Human immunodeficiency virus type 1 reverse transcriptase (Human immunodeficiency virus 1, UniProt Q72547, Y181C); test: Inhibitory concentration against HIV-1 mutant reverse transcriptase (Y181C)
[3] = target: Human immunodeficiency virus type 1 reverse transcriptase (Human immunodeficiency virus 1, UniProt Q72547, K103N/Y181C); test: Inhibitory concentration against HIV-1 mutant reverse transcriptase (K103N+Y181C)
[4] = target: T1, Human immunodeficiency virus type 1 reverse transcriptase (Human immunodeficiency virus 1, UniProt Q72547); test: Inhibitory concentration against HIV-1 mutant reverse transcriptase (K103R)
[5] = target: T1, Human immunodeficiency virus type 1 reverse transcriptase; test: Inhibitory concentration against HIV-1 wild type reverse transcriptase (IIIB)
MT4 [6] = test: Cytotoxic concentration required to reduce the viability of mock infected MT-4 cells determined by MTT method; format: functional; settings: Homo sapiens
Summary of the method: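 Viability of mock-infected MT-4 cells, assayed in parallel with the antiviral test, read by MTT. CC50 is the concentration that lowers viability by 50%. Values are means of three separate experiments, with variation among triplicates under 10%. The highest concentration tested was 100 µM.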

MT4 [7] = test: Ratio of CC50 to that of EC50 determined in MT-4 cells; format: functional
Summary of the method: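 Selectivity index, calculated as CC50/EC50. CC50 came from MTT viability of mock-infected MT-4 cells and EC50 from MTT-read protection of HIV-1-infected MT-4 cells from cytopathogenicity, with both run in parallel. Values are means of three experiments.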

MT4 [8] = test: Effective concentration require to protect MT-4 cells from HIV-1 Y181C mutant induced cytopathogenicity was determined by MTT method; format: functional, cell-based, Homo sapiens
Summary of the method: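 HIV-1 strains carrying the Y181C RT mutation in MT-4 cells. EC50 is the concentration giving 50% protection from virus-induced cytopathogenicity, read out by MTT. Trovirdine was run as the reference. Values are means of three separate experiments.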

C8166 = test: Effective concentration required to reduce the amount of p24 antigen levels in wild type human immunodeficiency virus type 1 infected C8166 cultures; format: functional
Summary of the method: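 C8166 cultures infected with wild-type HIV-1. p24 antigen in the cultures was measured after compound treatment, and EC90 is the concentration that reduces p24 by 90%. Trovirdine served as the reference.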

MT4 [9] = test: Effective concentration require to inhibit human immunodeficiency virus type 1 induced cytopathogenicity in MT-4 cells determined by MTT method; format: functional, cell-based; summary of the method: as §1

| SMILES | pEC50 (MT4 [1]) | pIC50 [2] | pIC50 [3] | pIC50 [4] | pIC50 [5] | CC50 (MT4 [6]) | SI (MT4 [7]) | pEC50 (MT4 [8]) | EC90 (C8166) | pEC50 (MT4 [9]) |
| --- | --- | --- | --- | --- | --- | --- | --- | --- | --- | --- |
| O=C(O)c1ccccc1C(=O)NCCO/C(S)=N\c1ccc(I)cc1 | 6.89 | 5.32 | < 4.70 | < 4.70 | 5.77 | > 100000 nM | >769 | – | – | – |
| O=C1c2ccccc2C(=O)N1CCOC(=S)Nc1ccc([N+](=O)[O-])cc1 | 7.40 | – | – | – | – | 65000 nM | 1625 | 5.22 | 30 nM | – |
| O=C1c2ccccc2C(=O)N1CCOC(=S)Nc1ccc(F)cc1 | 7.00 | – | – | – | – | > 100000 nM | >1000 | 4.42 | 100 nM | – |
| O=C1c2ccccc2C(=O)N1CCOC(=S)Nc1ccc(Cl)cc1 | 7.40 | – | – | – | – | > 100000 nM | >2500 | 5.64 | 40 nM | – |
| O=C1c2ccccc2C(=O)N1CCOC(=S)Nc1ccc(I)cc1 | 7.70 | < 4.70 | < 4.70 | 5.64 | 7.05 | > 100000 nM | >5000 | – | 40 nM | – |
| Cc1cccc2c1C(=O)N(CCO/C(S)=N/c1ccc([N+](=O)[O-])cc1)C2=O | 7.15 | – | – | – | – | 71000 nM | 1014 | – | – | – |
| CCOc1ccc(NC(=S)OCCNC(=O)c2ccccc2C(=O)O)cc1 | 5.70 | – | – | – | – | > 100000 nM | 50 | – | – | – |
| O=C(O)c1ccccc1C(=O)NCCO/C(S)=N\c1ccc(OCc2ccccc2)cc1 | 6.30 | – | – | – | – | > 100000 nM | >200 | – | – | – |
| O=C1c2ccccc2C(=O)N1CCOC(=S)Nc1cccc(Cl)c1 | 5.70 | – | – | – | – | > 100000 nM | >50 | – | – | – |
| CC(=O)c1ccc(NC(=S)OCCN2C(=O)c3ccccc3C2=O)cc1 | 6.85 | – | – | – | – | > 100000 nM | >714 | – | – | – |
| CC(C)c1ccc(NC(=S)OCCN2C(=O)c3ccccc3C2=O)cc1 | 7.40 | – | – | – | – | 94000 nM | 2350 | – | – | – |
| COc1ccc(NC(=S)OCCN2C(=O)c3ccccc3C2=O)cc1 | 7.52 | – | – | – | – | > 100000 nM | >3333 | – | – | – |
| Cc1ccc(NC(=S)OCCN2C(=O)c3ccccc3C2=O)cc1 | 7.70 | – | – | – | – | > 100000 nM | >5000 | – | 15 nM | 5.74 |
| Cc1ccccc1/N=C(/S)OCCNC(=O)c1ccccc1C(=O)O | 4.57 | – | – | – | – | > 100000 nM | >3.7 | – | – | – |
| O=C1C2CC=CCC2C(=O)N1CCOC(=S)Nc1ccc(Br)cc1 (stereo not given) | 5.64 | – | – | – | – | > 100000 nM | >43 | – | – | – |
| COc1cccc(NC(=S)OCCN2C(=O)c3ccccc3C2=O)c1 | 5.40 | – | – | – | – | > 100000 nM | >25 | – | – | – |
